We go through eleven molecules from PMC3423201 (Molecular cancer therapeutics, 2011).

The structures appear in SMILES notation. Where two headings read alike, the source gives them in different places. Some results are limits rather than exact numbers.

Data set [1] deals with T1, AMACR-MBP (Homo sapiens, UniProt Q9UHK6).
T1 sequence (Q9UHK6 1-382): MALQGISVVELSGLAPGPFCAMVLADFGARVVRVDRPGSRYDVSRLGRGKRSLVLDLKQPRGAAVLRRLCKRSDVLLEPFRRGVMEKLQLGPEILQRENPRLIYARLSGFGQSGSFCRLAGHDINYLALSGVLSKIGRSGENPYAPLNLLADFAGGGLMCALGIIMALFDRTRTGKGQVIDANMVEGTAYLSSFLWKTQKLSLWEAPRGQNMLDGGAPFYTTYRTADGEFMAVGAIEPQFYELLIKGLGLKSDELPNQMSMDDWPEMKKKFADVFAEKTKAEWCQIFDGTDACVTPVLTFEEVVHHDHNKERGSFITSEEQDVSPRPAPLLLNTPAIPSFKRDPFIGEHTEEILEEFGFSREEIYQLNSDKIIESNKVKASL
The data set can be described thus: AMACR inhibitor IC50 determination. In kind it is biochemical. An outline of the steps: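 Run as the plate screen (0.3 μM AMACR-MBP, 100 μM [2,3-3H]Pri-CoA, SPE and scintillation read-out), adding enzyme last. Test compound was dosed at 1–1000 μM, extended to 1–750 nM for selected compounds, from 100% DMSO stocks, giving 2–6% DMSO, in triplicate. Fractional activity was fitted by 3-parameter log(inhibitor)-response regression.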

Data set [2] has as its target T2, AMACR (Homo sapiens, UniProt Q9UHK6).
T2 sequence (Q9UHK6 1-382): T1 sequence (Q9UHK6 1-382)
The data set can be described thus: Pre-incubation of AMACR with cysteine specific reagents, with or without ebselen. In kind it is biochemical. Conditions: 20 mM dithithreitol, 5 mM tributylphosphine, 15 mM iodoacetamide.

For data set [3], the target named is T1, AMACR-MBP. The data set can be described thus: Kinetic parameters. Format: biochemical. The conditions noted are these: 0.3 μM AMACR-MBP, 37°C, ± SEM. In a few lines: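 Reactions of 185 μL held 0.3 μM AMACR-MBP in Na/K/Pi pH 7.25 with BSA at 37°C. [2,3-3H]Pri-CoA was used at 1–400 μM (twelve levels), all at 60 Ci/mol, and reactions were started with enzyme. Aliquots of 20 μL were taken at 0–900 s and quenched in 2 M HCl, with no-enzyme backgrounds at each time point. Aliquots were processed by SPE/scintillation, DPM were converted to rates, and rates were fitted directly to Michaelis-Menten.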

The target in data set [4] is T1, AMACR-MBP. The data set can be described thus: High-throughput screen for AMACR inhibitors. In kind it is biochemical. The conditions noted are these: for inhibition at 100 µM: read-out: inhibition (decrease of fractional activity) in HTS. An outline of the steps:
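Recombinant AMACR-MBP was expressed in E. coli TB1, purified on a maltose column and dialysed into 100 mM Na/K/Pi pH 7.25. Enzyme (0.3 μM) was incubated with 100 μM test compound (1% DMSO) and 150 μM [2,3-3H]Pri-CoA (60 Ci/mol) in buffer with 0.125 mg/mL BSA for 30 min at 37°C. Reactions were acid-quenched, neutralised and passed through C18 SPE, and released 3H2O was scintillation-counted. Fractional activity was calculated against each row's no-inhibitor control after no-enzyme background subtraction; <0.8 was flagged as a hit.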

Data set [5] addresses T1, AMACR-MBP. The data set can be described thus: Kitz-Wilson analysis of time-dependent inactivation. In kind it is biochemical. The conditions noted are these: for KI (inactivation): 37°C, Kitz-Wilson transformation. An outline of the steps: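 Inactivation mixtures at 37°C contained test compound at a series of concentrations and 5 μM AMACR-MBP, started with enzyme. At timed points from zero, 2 μL was diluted 50-fold into buffer with 150 μM [2,3-3H]Pri-CoA (100 nM final enzyme) and reacted for 30 min, then SPE/scintillation. Activity remaining was expressed versus time-matched no-inhibitor controls. T1/2 was regressed against 1/[I], giving kinact = ln2/y-intercept and KI(inact) = −1/x-intercept.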

The test system of data set [6] is WPMY1. The data set can be described thus: In-vitro LD50, alamarBlue viability, WPMY1. In kind it is cell-based, human. Conditions: WPMY1, 48 hours. An outline of the steps:
(§1)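 Cells were plated at 10,000 per well in triplicate and allowed to attach overnight. Medium was replaced with test compound (0–500 μM or 0–400 μM depending on compound) for 48 h. Cells were then incubated with alamarBlue for 4 h and fluorescence read at 544 ex/590 em. After media-only background subtraction, viability was expressed as a percent of the vehicle control. LD50 came from a 4-parameter variable-slope fit with the bottom constrained to zero.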

The test system of data set [7] is PC3. Description: In-vitro LD50, alamarBlue viability, PC3. In kind it is cell-based, human. Conditions: PC3, 48 hours. An outline of the steps:
as §1
(The colour change of resazurin is a common sign of viable cells or microbes.)

Data set [8] relates to LAPC4. The data set can be described thus: In-vitro LD50, alamarBlue viability, LAPC4. In kind it is cell-based, human. Conditions: LAPC4, 48 hours. An outline of the steps:
as §1

Data set [9] deals with LNCaP. Description: In-vitro LD50, alamarBlue viability, LNCaP. In kind it is cell-based, human. The conditions noted are these: 48 hours. An outline of the steps:
as §1

Data set [10] in a line: Mode of cell death. Format: cell-based. Conditions: Supplementary Figure S7.
The test system of data set [11] is prostate cancer cell lines (LAPC4/LNCaP/PC3) compared to WPMY1. In kind it is cell-based, human. Conditions: highest vs lowest AMACR expressor. In a few lines: as §1
Data set [12] has as its target T1, AMACR-MBP. Description: Effect of pre-incubation time on ebselen inhibition. Format: biochemical.
For data set [13] the following is noted: neuroprotective doses, 300 mg/day, oral; ref [44], [46]; cited from earlier work.

By IC50 is commonly meant the concentration that inhibits the measured activity by half. Low readings indicate greater potency in that assay, high ones weaker potency in that assay. `O=C1c2ccccc2[Se](=O)N1c1ccccc1` (centres unmarked) [ebselen oxide] came in with a half-maximal inhibitory concentration (IC50) in data set [1] (100 μM [2,3-3H]Pri-CoA, 0.3 μM AMACR-MBP, enzyme initiated) of 0.8 µM.
Turning to `O[C@@H](CS)[C@@H](O)CS` (racemic) [DTT, dithithreitol], the “effect of pre-incubation with cysteine specific reagent on AMACR-MBP activity” value in [2] is recorded as “does not abrogate AMACR-MBP activity”.
Same read-out and setting: as for `NC(=O)CI` [IAA, iodoacetamide], the entry is “does not abrogate AMACR-MBP activity”.
The Vmax is the top rate of the reaction or transport when substrate is in excess. In the case of `[3H]C(CCC(C)CCCC(C)CCCC(C)C)C([3H])(C)C(=O)SCCNC(=O)CCNC(=O)[C@H](O)C(C)(C)COP(=O)(O)OP(=O)(O)OC[C@H]1O[C@@H](n2cnc3c(N)ncnc32)[C@H](O)[C@@H]1OP(=O)(O)O` (some centres unmarked) [[2,3-^3H] Pri-CoA, [2,3-^3H] pristanoyl coenzyme A], in data set [3], the maximal velocity (Vmax) turned out to be 294.9 ± 21.10 pmol/min.
For orientation: inhibition means the percentage by which the read-out fell short of the control. With `Nc1c(/N=N/c2ccc(-c3ccc(/N=N/c4cc(S(=O)(=O)O)c5ccccc5c4N)cc3)cc2)cc(S(=O)(=O)O)c2ccccc12` [Congo Red, congo red], the inhibition at 100 µM in data set [4] is ≥ 20%.
In the case of `Cc1cc(O)c(-c2cc(O)c(C)cc2O)cc1O` [DMPMB, 2-(2,5-dihydroxy-4-methylphenyl)-5-methyl benzene-1,4-diol], in data set [5], the mode of inhibition result was “irreversible inactivators”. The molecule further came in with a KI (inactivation) in data set [5] of 24.3 µM. The LD50 in data set [6] was determined as 117.6 ± 1.011 µM; in data set [7] it was 101.1 ± 1.034 µM; in data set [8], 58.78 ± 1.058 µM; in [9], 116.9 ± 1.033 µM. Besides, in data set [10], the “type of cell death induced” value was “necrotic cell death”.
As for `O=C1c2c(O)ccc(O)c2C(=O)c2c(NCCNCCO)ccc(NCCNCCO)c21` [mitoxantrone], the “inhibition of AMACR-MBP detected in library screen” value in data set [4] (100 μM, both JHDL and NCI/DTP libraries) is “inhibition of AMACR-MBP”.
Broadly, the Km is the concentration of substrate that gives half-maximal velocity. On to `CC(C)CCCC(C)CCCC(C)CCCC(C)C(=O)SCCNC(=O)CCNC(=O)[C@H](O)C(C)(C)COP(=O)(O)OP(=O)(O)OC[C@H]1O[C@@H](n2cnc3c(N)ncnc32)[C@H](O)[C@@H]1OP(=O)(O)O` (some centres unmarked) [[2,3-^3H] Pri-CoA, [2,3-^3H] pristanoyl coenzyme A], for which the Km in [3] amounted to 85.6 ± 17.1 µM.
On to `CCCCP(CCCC)CCCC` [TBP, tributylphosphine], for which the “effect of pre-incubation with cysteine specific reagent on AMACR-MBP activity” value in [2] is recorded as “does not abrogate AMACR-MBP activity”.
For `CSc1nc(=S)c2[nH]c(=S)[nH]c2[nH]1` [MSDTP, 2-methylsulfanyl-7,9-dihydro-3H-purine-6,8-dithione], in [5], the mode of inhibition result is “covalent inactivators”.
As to `O=c1c2ccccc2[se]n1-c1ccccc1` [ebselen], in [4], the inhibition at 100 µM is ≥ 20%. Further, 2.79 µM corresponded to half-maximal inhibition in [1] (IC50). Further, the mode of inhibition result in data set [5] is on record as “irreversible inactivators”. This molecule had a KI (inactivation) in data set [5] of 24 µM. Besides, the LD50 in data set [6] came to 467.1 ± 1.017 µM; in data set [7], 332.3 ± 1.015 µM; in data set [8], 98.43 ± 1.038 µM; in data set [9], 71.96 ± 1.106 µM. In addition, the “difference in LD50 between LNCaP and WPMY1” value in data set [11] came out at 5 fold. In data set [10], the “type of cell death induced” value is listed as “necrotic cell death”. Further, the entries for the “fractional activity of AMACR-MBP” value in [12] (no pre-incubation (enzyme initiated)) and in data set [12] (pre-incubation time of ≥ 5 minutes (substrate initiated)) were ~ 50% and “just above background”, respectively. The “tolerability in clinical trials” value in [13] was “well tolerated”.
